Measured values reported in ChEMBL document CHEMBL1144782, “Isoindolo[2,1-a]quinoxaline derivatives, novel potent antitumor agents with dual inhibition of tubulin polymerization and topoisomerase I” (2008).
Values joined by “and” are separate entries in the source; they are usually repeats but may differ in a detail not shown here. Identical values can stand only once.

How the values were obtained:
Assay type in all cases: functional
DU-145 = experiment: Antitumor activity against human DU145 cells
Procedure, shortened: (§1)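 Run by the NCI in its in vitro disease-oriented screen of about 60 human tumour cell lines. For each line it reports pGI50 (50% net growth inhibition), pTGI (total growth inhibition) and pLC50 (50% net cell death), each as –log molar concentration. Where an effect was not reached within the tested range, the highest tested concentration was used.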

A498 = experiment: Antitumor activity against human A498 cells; procedure, shortened: as §1
CCRF-CEM [1] = experiment: Antitumor activity against human CCRF-CEM cells; procedure, shortened: as §1
RPMI-8226 = experiment: Antitumor activity against human RPMI8226 cells; procedure, shortened: as §1
MCF7 [2] = experiment: Growth inhibition of human MCF7 cells after 72 hrs by MTT assay; details: MCF7, 72 h
Procedure, shortened: (§2)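 Growth inhibition by MTT after 72 h incubation. Resistant sublines: LoVoDoxo and MCF-7 MDR were kept in 0.1 µg/mL doxorubicin; CEMVbl-100 was selected against vinblastine. GI50 given as mean ± SEM of three independent experiments. Resistance index is resistant-line GI50 over parental GI50.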

NCI-H23 = experiment: Antitumor activity against human NCI-H23 cells; procedure, shortened: as §1
MDA-MB-435 = experiment: Antitumor activity against human MDA-MB-435 cells; procedure, shortened: as §1
NCI-H226 = experiment: Antitumor activity against human NCI-H226 cells; procedure, shortened: as §1
SR = experiment: Antitumor activity against human SR cells
Procedure, shortened: (§3)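 NCI 60-cell-line screen. Parameters were GI50 (50% net growth inhibition), TGI and LC50, each reported as –log molar concentration. Where an effect was not reached within the tested range, the highest tested concentration was used in the calculation.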

NCI-H460 [3] = experiment: Cell viability against human NCI-H460 cells at 10 uM
MCF7 [4] = experiment: Resistance index, Ratio of GI50 for human multidrug-resistant MCF7 cells to GI50 for human MCF7 cells; procedure, shortened: as §2
CCRF-CEM [5] = experiment: Growth inhibition of human vinblastine-resistant CEM cells after 72 hrs by MTT assay; procedure, shortened: as §2
HCT-15 = experiment: Antitumor activity against human HCT15 cells; procedure, shortened: as §1
CCRF-CEM [6] = experiment: Growth inhibition of human CEM cells after 72 hrs by MTT assay; procedure, shortened: as §2
SNB-19 = experiment: Antitumor activity against human SNB19 cells; procedure, shortened: as §1
NCI-H460 [7] = experiment: Antitumor activity against human NCI-H460 cells; procedure, shortened: as §1
ACHN = experiment: Antitumor activity against human ACHN cells; procedure, shortened: as §1
UACC-257 = experiment: Antitumor activity against human UACC257 cells; procedure, shortened: as §3
BT-549 = experiment: Antitumor activity against human BT549 cells; procedure, shortened: as §1
SF-295 = experiment: Antitumor activity against human SF295 cells; procedure, shortened: as §1
OVCAR-3 = experiment: Antitumor activity against human OVCAR-3 cells; procedure, shortened: as §1
HT-29 = experiment: Antitumor activity against human HT29 cells; procedure, shortened: as §1
SK-MEL-2 = experiment: Antitumor activity against human SKMEL2 cells; procedure, shortened: as §1
EKVX = experiment: Antitumor activity against human EKVX cells; procedure, shortened: as §1
RXF 393 = experiment: Antitumor activity against human RXF393 cells; procedure, shortened: as §1
MOLT-4 = experiment: Antitumor activity against human MOLT4 cells; procedure, shortened: as §1
OVCAR-5 = experiment: Antitumor activity against human OVCAR5 cells; procedure, shortened: as §1
786-0 = experiment: Antitumor activity against human 786-0 cells; procedure, shortened: as §1
SK-MEL-28 = experiment: Antitumor activity against human SKMEL28 cells; procedure, shortened: as §1
[8] = Antitumor activity against human NCI-H322 cells; procedure, shortened: as §1
KM12 = experiment: Antitumor activity against human KM12 cells; procedure, shortened: as §1
MCF7 [9] = experiment: Growth inhibition of human multidrug-resistant MCF7 cells after 72 hrs by MTT assay; details: MCF7, 72 h; procedure, shortened: as §2
SW-620 = experiment: Antitumor activity against human SW620 cells; procedure, shortened: as §3
Malme-3M = experiment: Antitumor activity against human MALME3M cells; procedure, shortened: as §1
PC-3 = experiment: Antitumor activity against human PC3 cells; procedure, shortened: as §1
U-251 = experiment: Antitumor activity against human U251 cells; procedure, shortened: as §3
NCI/ADR-RES = experiment: Antitumor activity against human NCI/ADR-RES cells; procedure, shortened: as §1
Hs-578T = experiment: Antitumor activity against human HS578T cells; procedure, shortened: as §1
OVCAR-8 = experiment: Antitumor activity against human OVCAR8 cells; procedure, shortened: as §1
HOP-62 = experiment: Antitumor activity against human HOP62 cells; procedure, shortened: as §1
SK-MEL-5 = experiment: Antitumor activity against human SKMEL5 cells; procedure, shortened: as §1
[10] = read-out: Log LC50 (the source's name) (converted)

O=c1[nH]c2ccccc2n2cc3ccccc3c12
GI50 (DU-145): 7.59 µM and 38 µM | CC50 (DU-145; Homo sapiens, DU-145, read-out: Log LC50 (the source's name) (converted)): > 100 µM | GI50 (A498): 11.2 µM | CC50 (A498; [10]): 64.6 µM | TGI (A498; read-out: pTGI (converted)): 26.9 µM | GI50 (CCRF-CEM [1]): 5.89 µM | LC50 (CCRF-CEM [1]): > 100 µM | TGI (CCRF-CEM [1]; read-out: pTGI (converted)): 60.3 µM | GI50 (RPMI-8226): 3.72 µM | CC50 (RPMI-8226; [10]): > 100 µM | TGI (RPMI-8226; read-out: pTGI (converted)): 22.4 µM | GI50 (MCF7 [2]): 6.5 µM | GI50 (NCI-H23): 11.2 µM | LC50 (50% net cell kill) (NCI-H23): > 100 µM | TGI (NCI-H23; read-out: pTGI (converted)): 36.3 µM | GI50 (MDA-MB-435): 16.2 µM | LC50 (50% net cell death) (MDA-MB-435): 58.9 µM | TGI (MDA-MB-435; read-out: pTGI (converted)): 30.9 µM | GI50 (NCI-H226): 2.88 µM | LC50 (50% net cell kill) (NCI-H226): 55 µM | TGI (NCI-H226; read-out: pTGI (converted)): 13.8 µM | GI50 (SR): 2.88 µM | LC50 (SR): > 100 µM | TGI (SR; read-out: pTGI (converted)): 7.76 µM | Activity (NCI-H460 [3]): 0% | RatioGI50 (MCF7 [4]): 1.6 | GI50 (CCRF-CEM [5]): 3.8 µM | GI50 (HCT-15): 3.31 µM | CC50 (HCT-15; [10]): 93.3 µM | TGI (HCT-15; read-out: pTGI (converted)): 18.6 µM | GI50 (CCRF-CEM [6]): 4.7 µM | GI50 (SNB-19): 8.91 µM | CC50 (SNB-19; [10]): > 100 µM | TGI (SNB-19; read-out: pTGI (converted)): > 100 µM | GI50 (NCI-H460 [7]): 7.76 µM | CC50 (NCI-H460 [7]; [10]): > 100 µM | TGI (NCI-H460 [7]; read-out: pTGI (converted)): > 100 µM | GI50 (ACHN): 1.82 µM | LC50 (50% net cell kill) (ACHN): 34.7 µM | TGI (ACHN; read-out: pTGI (converted)): 7.24 µM | GI50 (UACC-257): 15.1 µM | LC50 (UACC-257): 72.4 µM | TGI (UACC-257; read-out: pTGI (converted)): 33.1 µM | GI50 (BT-549): 19.1 µM | LC50 (50% net cell kill) (BT-549): > 100 µM | TGI (BT-549; read-out: pTGI (converted)): 64.6 µM | GI50 (SF-295): 17.8 µM | CC50 (SF-295; [10]): 70.8 µM | TGI (SF-295; read-out: pTGI (converted)): 35.5 µM | GI50 (OVCAR-3): 18.6 µM | LC50 (50% net cell death) (OVCAR-3): 72.4 µM | TGI (OVCAR-3; read-out: pTGI (converted)): 36.3 µM | GI50 (HT-29): 4.37 µM | LC50 (HT-29): > 100 µM | TGI (HT-29; read-out: pTGI (converted)): > 100 µM | GI50 (SK-MEL-2): 20.4 µM | LC50 (SK-MEL-2): 72.4 µM | TGI (SK-MEL-2; read-out: pTGI (converted)): 38.9 µM | GI50 (EKVX): 4.79 µM | LC50 (50% net cell kill) (EKVX): > 100 µM | TGI (EKVX; read-out: pTGI (converted)): 69.2 µM | GI50 (RXF 393): 6.31 µM | CC50 (RXF 393; [10]): > 100 µM | TGI (RXF 393; read-out: pTGI (converted)): 30.2 µM | GI50 (MOLT-4): 3.63 µM | LC50 (MOLT-4): > 100 µM | TGI (MOLT-4; read-out: pTGI (converted)): 8.71 µM | GI50 (OVCAR-5): 10.5 µM | LC50 (50% net cell death) (OVCAR-5): > 100 µM | TGI (OVCAR-5; read-out: pTGI (converted)): 35.5 µM | GI50 (786-0): 4.27 µM | CC50 (786-0; [10]): 55 µM | TGI (786-0; read-out: pTGI (converted)): 18.2 µM | GI50 (SK-MEL-28): 22.4 µM | CC50 (SK-MEL-28; [10]): > 100 µM | TGI (SK-MEL-28; read-out: pTGI (converted)): > 100 µM | GI50 [8]: 24 µM | LC50 (50% net cell death) [8]: 89.1 µM | TGI ([8]; read-out: pTGI (converted)): 46.8 µM | GI50 (KM12): 19.1 µM | LC50 (50% net cell death) (KM12): 83.2 µM | TGI (KM12; read-out: pTGI (converted)): 39.8 µM | GI50 (MCF7 [9]): 10.6 µM | GI50 (SW-620): 3.72 µM | CC50 (SW-620; [10]): > 100 µM | TGI (SW-620; read-out: pTGI (converted)): > 100 µM | GI50 (Malme-3M): 25.1 µM | CC50 (Malme-3M; [10]): 85.1 µM | TGI (Malme-3M; read-out: pTGI (converted)): 46.8 µM | GI50 (PC-3): 5.75 µM | LC50 (50% net cell death) (PC-3): > 100 µM | TGI (PC-3; read-out: pTGI (converted)): 28.8 µM | GI50 (U-251): 3.24 µM | CC50 (U-251; [10]): 70.8 µM | TGI (U-251; read-out: pTGI (converted)): 13.5 µM | GI50 (NCI/ADR-RES): 6.46 µM | LC50 (NCI/ADR-RES): > 100 µM | TGI (NCI/ADR-RES; read-out: pTGI (converted)): 32.4 µM | GI50 (Hs-578T): 0.525 µM | CC50 (Hs-578T; [10]): > 100 µM | TGI (Hs-578T; read-out: pTGI (converted)): 34.7 µM | GI50 (OVCAR-8): 5.25 µM | LC50 (50% net cell death) (OVCAR-8): > 100 µM | TGI (OVCAR-8; read-out: pTGI (converted)): 33.1 µM | GI50 (HOP-62): 4.37 µM | LC50 (50% net cell death) (HOP-62): 52.5 µM | TGI (HOP-62; read-out: pTGI (converted)): 17.8 µM | GI50 (SK-MEL-5): 1.91 µM | LC50 (SK-MEL-5): 60.3 µM | TGI (SK-MEL-5; read-out: pTGI (converted)): 14.8 µM
